From ChEMBL document CHEMBL1156237, “Antiviral activity of benzimidazole derivatives. II. Antiviral activity of 2-phenylbenzimidazole derivatives” (Bioorg Med Chem, 2010)
Active and inactive are the calls of the source. No rule for the calls is given here.

Assays:
[1] = test system: Human immunodeficiency virus 1; experiment: Antiviral activity against HIV1 3B infected in human MT4 cells assessed as protection from virus-induced cytopathogenicity after 4 days by MTT method; assay type: functional, organism-based
How it was run: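 MT-4 cells, 1 × 10^4/well in RPMI with or without serial compound dilutions, infected with HIV-1 IIIB, 100 CCID50 (m.o.i. 0.01). Protection from virus-induced cytopathogenicity read by MTT.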

Yellow fever virus = experiment: Antiviral activity against Yellow fever virus 17D infected in BHK cells assessed as protection from virus-induced cytopathogenicity after 3 to 4 days by MTT method; assay type: functional, organism-based
Human alphaherpesvirus 1 = experiment: Antiviral activity against HSV1 KOS infected in african green monkey Vero cells after 3 days by plaque reduction assay; assay type: functional, organism-based; settings: Human alphaherpesvirus 1, KOS, 72 h
How it was run: (§1)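 Plaque reduction assay. Vero 76 cells at 2 × 10^5/well, grown overnight to confluence in D-MEM with 10% FBS. Infected 2 h with 50–100 PFU/well, unadsorbed virus removed. Overlay of D-MEM with 1% inactivated FBS and 0.75% methylcellulose, with or without serial compound dilutions. Incubated at 37 °C for 3 days (HSV-1 KOS, CVB-2 Ohio-1) or 5 days (RSV A2). Fixed and stained with crystal violet in 50% ethanol; plaques counted; EC50 by linear regression.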

[2] = Cytotoxicity against human MT4 cells after 96 hrs by MTT assay; assay type: cell-based; settings: MT4 cells
How it was run: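 Exponentially growing MT-4 cells at 1 × 10^5 cells/mL in RPMI-1640 with 10% FCS, exposed to serial compound dilutions at 37 °C, 5% CO2. Viability by MTT after 96 h; CC50 is the concentration reducing viability of mock-infected cells by 50%.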

[3] = test system: Bovine viral diarrhea virus 1; experiment: Antiviral activity against Bovine viral diarrhea virus NADL infected in MDBK cells assessed as protection from virus-induced cytopathogenicity after 3 to 4 days by MTT method; assay type: functional, organism-based, Bovine viral diarrhea virus 1-NADL; settings: Bovine viral diarrhea virus isolates and strains, MDBK
How it was run: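 Cytopathogenicity protection assay. MDBK cells at 3 × 10^4/well, grown overnight to confluence. Infected with BVDV NADL at m.o.i. 0.01 in MEM-E with 0.5% inactivated FBS, 1 mM Na pyruvate and 1% kanamycin. Serial compound dilutions added after 1 h. After 3–4 days at 37 °C, viability read by MTT; EC50 is the concentration giving 50% protection.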

[4] = test system: Vesicular stomatitis virus; experiment: Antiviral activity against VSV Indiana lab infected in african green monkey Vero cells after 2 days by plaque reduction assay; assay type: functional, organism-based
[5] = Cytotoxicity against african green monkey Vero cells; assay type: cell-based; settings: chlorocebus sabaeus
How it was run: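 Vero 76 monolayers exposed to serial compound dilutions, run in parallel on the same 24-well plates as the plaque-reduction assays. CC50 is the concentration reducing viability of mock-infected cells by 50%.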

Poliovirus 1 = experiment: Antiviral activity against Polio virus type1 Sabin strain Chat infected in african green monkey Vero cells after 2 days by plaque reduction assay; assay type: functional, organism-based, Human poliovirus 1 strain Sabin; settings: Enterovirus C, 48 h
Coxsackievirus B2 = experiment: Antiviral activity against Human coxsackievirus B2 Ohio-1 infected in african green monkey Vero cells after 3 days by plaque reduction assay; assay type: functional, organism-based, Coxsackievirus B2 (strain Ohio-1); settings: Enterovirus B, Vero, 72 h; how it was run: as §1
[6] = Cytotoxicity against MDBK cells after 48 to 96 hrs by MTT assay; assay type: cell-based, Bos taurus; settings: cattle, MDBK cells
How it was run: (§2)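 Cell seeding: MDBK at 6 × 10^5 cells/mL in MEM-E with 10% horse serum and 1 mM Na pyruvate; BHK at 1 × 10^6 cells/mL in MEM-E with 10% FBS. Serial compound dilutions, 37 °C, 5% CO2. Viability of mock-infected cells by MTT after 48–96 h; CC50 is the concentration reducing viability by 50%.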

[7] = Cytotoxicity against BHK cells after 48 to 96 hrs by MTT assay; assay type: cell-based, Mesocricetus auratus; settings: hamster; how it was run: as §2
Vaccinia virus = experiment: Antiviral activity against Vaccinia virus Elstree-Lister infected in african green monkey Vero cells after 3 days by plaque reduction assay; assay type: functional, organism-based; settings: Orthopoxvirus vaccinia, 72 h
[8] = test system: Respiratory syncytial virus; experiment: Antiviral activity against RSV A2 infected in african green monkey Vero cells after 5 days by plaque reduction assay; assay type: functional, organism-based; how it was run: as §1
[9] = human respiratory syncytial virus, A2, Vero, 120 h

Structure (SMILES) | Activity [1] | EC50 (Yellow fever virus) [µM] | EC50 (Human alphaherpesvirus 1) [µM] | CC50 at 96 h [2] [µM] | EC50 [3] [µM] | Activity [4] | CC50 [5] [µM] | EC50 (Poliovirus 1) [µM] | EC50 (Coxsackievirus B2) [µM] | CC50 [6] [µM] | CC50 [7] [µM] | EC50 (Vaccinia virus) [µM] | EC50 [8, 9] [µM] | EC50 ([8]; vero) [µM]
CCC(=O)Nc1ccc(-c2nc3ccccc3[nH]2)cc1 | inactive | > 100 | > 100 | 35 | 47 | inactive | > 100 | 35 | 9 | > 100 | ≥ 100 | – | – | –
O=C(O)CCC(=O)Nc1ccc(-c2nc3cc(C(F)(F)F)ccc3[nH]2)cc1 | inactive | > 100 | > 100 | > 100 | > 100 | inactive | > 100 | > 100 | > 100 | > 100 | > 100 | – | – | –
O=c1cnn([C@@H]2O[C@H](CO)[C@@H](O)[C@H]2O)c(=O)[nH]1 (stereo in doubt; form 1) [6-AZAURIDINE] | – | – | – | – | – | – | – | > 20 | – | – | – | 11 | 1.2 | –
O=C(CCl)Nc1ccc(-c2nc3cc(C(F)(F)F)ccc3[nH]2)cc1 | inactive | > 22 | > 35 | 5 | > 17 | inactive | 35 | > 35 | 24 | 17 | 22 | – | – | –
C[C@@]1(O)[C@H](O)[C@@H](CO)O[C@H]1n1cnc2c(=O)[nH]c(N)nc21 [2'-B-METHYL-GUANOSINE] | – | 1.8 | > 100 | > 100 | – | – | > 100 | > 100 | 20 | > 100 | 90 | > 100 | > 100 | –
O=C(Nc1ccc(-c2nc3cc(C(F)(F)F)ccc3[nH]2)cc1)Nc1ccc(-c2nc3cc(C(F)(F)F)ccc3[nH]2)cc1 | inactive | > 17 | > 100 | > 100 | > 100 | inactive | > 100 | > 100 | > 100 | > 100 | 17 | – | – | –
O=C(CN1CCCCC1)Nc1ccc(-c2nc3cc(C(F)(F)F)ccc3[nH]2)cc1 | inactive | > 12 | > 31 | 6 | 2 | inactive | 31 | > 31 | 9 | 6 | 12 | – | – | –
COc1c(C)c2c(c(O)c1C/C=C(\C)CCC(=O)O)C(=O)OC2 [MYCOPHENOLIC ACID] | – | > 100 | > 13 | – | > 42 | – | ≥ 13 | > 13 | > 13 | – | > 100 | – | 0.6 | –
O=c1cnn([C@@H]2O[C@H](CO)[C@@H](O)[C@H]2O)c(=O)[nH]1 (stereo in doubt; form 2) [6-AZAURIDINE] | – | 26 | > 20 | – | > 100 | – | – | – | > 20 | > 100 | > 100 | – | – | 1.2
O=C(CN1CCOCC1)Nc1ccc(-c2nc3cc(C(F)(F)F)ccc3[nH]2)cc1 | inactive | > 86 | > 100 | > 100 | > 100 | inactive | > 100 | > 100 | > 100 | > 100 | 86 | – | – | –
NC(=O)c1ncn([C@@H]2O[C@H](CO)[C@@H](O)[C@H]2O)n1 [RIBAVIRIN] | – | > 100 | > 100 | – | – | – | > 100 | > 100 | > 100 | > 100 | > 100 | > 100 | 7 | –
O=C(CN1CCOCC1)Nc1ccc(-c2nc3ccccc3[nH]2)cc1 | inactive | > 100 | > 100 | 100 | > 77 | inactive | > 100 | > 100 | > 100 | 77 | > 100 | – | – | –
Nc1ccc(-c2nc3cc(C(F)(F)F)ccc3[nH]2)cc1 | inactive | > 100 | > 100 | 62 | 15 | inactive | > 100 | 47 | 17 | 82 | 100 | – | – | –
O=C(CN1CCCCC1)Nc1ccc(-c2nc3ccccc3[nH]2)cc1 | inactive | > 31 | > 100 | 31 | 7 | inactive | > 100 | > 100 | 17 | 18 | 31 | – | – | –
C#C[C@@]1(O)[C@H](O)[C@@H](CO)O[C@H]1n1ccc(N)nc1=O [2'-ETHYNYL-D-CYTIDINE] | – | > 100 | > 100 | ≥ 100 | 38 | – | > 100 | 23 | 27 | > 100 | > 100 | > 100 | > 100 | –
CC(=O)Nc1ccc(-c2nc3ccccc3[nH]2)cc1 | inactive | > 100 | > 100 | 100 | 90 | inactive | > 100 | > 100 | 87 | > 100 | > 100 | – | – | –
O=C(CN1CCN(c2ccccc2)CC1)Nc1ccc(-c2nc3cc(C(F)(F)F)ccc3[nH]2)cc1 | inactive | > 100 | > 100 | 0.9 | > 32 | inactive | > 100 | > 100 | > 100 | 32 | > 100 | – | – | –
O=C(CN1CCCC1)Nc1ccc(-c2nc3ccccc3[nH]2)cc1 | inactive | 19 | > 100 | 40 | 10 | inactive | > 100 | 90 | 11 | 70 | 55 | – | – | –
O=C(CNC12CC3CC(CC(C3)C1)C2)Nc1ccc(-c2nc3cc(C(F)(F)F)ccc3[nH]2)cc1 | inactive | > 18 | 45 | 15 | > 23 | inactive | 45 | > 45 | > 45 | 23 | 18 | – | – | –
O=C(CN1CCSCC1)Nc1ccc(-c2nc3cc(C(F)(F)F)ccc3[nH]2)cc1 | inactive | > 100 | > 100 | 6 | > 100 | inactive | > 100 | > 100 | > 100 | > 100 | > 100 | – | – | –
Nc1nc2c(ncn2COCCO)c(=O)[nH]1 [ACYCLOVIR] | – | > 100 | 3 | > 100 | > 100 | – | > 100 | > 100 | > 100 | > 100 | > 100 | > 100 | > 100 | –
CN1CCN(CC(=O)Nc2ccc(-c3nc4cc(Cl)c(Cl)cc4[nH]3)cc2)CC1 | inactive | > 41 | 51 | 11 | 4 | inactive | > 100 | 89 | > 100 | 90 | 41 | 6 | – | –
